Results on four molecules are retold here after ChEMBL document CHEMBL2150991, “Synthesis of novel N-branched acyclic nucleoside phosphonates as potent and selective inhibitors of human, Plasmodium falciparum and Plasmodium vivax 6-oxopurine phosphoribosyltransferases” (J Med Chem, 2012).

One data set concerns L1210. As to the kind of experiment: Cytostatic activity against mouse L1210 cells. In kind it is ADME, cell-based.
The nature of data set [1]: Cytotoxicity against human HEL cells. In kind it is cell-based.
Data set [2] is described as follows: Inhibition of Plasmodium falciparum recombinant HGPRT expressed in Escherichia coli using Prib-PP as substrate by spectrophotometric assay in presence of guanine. The method, boiled down: (§1)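 Continuous spectrophotometric assay at 25 °C in 0.1 M Tris-HCl, 10 mM MgCl₂, pH 7.4. PRib-PP is the variable substrate. Guanine is held fixed at a saturating 60 μM. Values are apparent Ki, since only one concentration of the second substrate was used. Each was calculated from Km(app) = Km(1 + [I]/Ki(app)).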

Data set [3] has as its target T1, Hypoxanthine-guanine phosphoribosyltransferase (Homo sapiens, UniProt P00492).
T1 sequence (P00492 whole entry): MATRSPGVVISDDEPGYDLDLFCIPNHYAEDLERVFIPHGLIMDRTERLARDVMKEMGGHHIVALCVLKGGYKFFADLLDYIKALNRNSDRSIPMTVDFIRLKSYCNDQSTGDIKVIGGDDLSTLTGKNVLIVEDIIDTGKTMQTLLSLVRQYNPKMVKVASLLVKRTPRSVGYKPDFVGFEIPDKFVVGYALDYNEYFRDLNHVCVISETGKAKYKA
Nature of the data set: Inhibition of human HGPRT using Prib-PP as substrate by spectrophotometric assay in presence of guanine. The essentials: as §1

Another data set has as its system CCRF-CEM. Nature of the data set: Cytostatic activity against human CCRF-CEM cells. In kind it is ADME, cell-based.
Data set [4] can be described thus: Cytotoxicity against cat CRFK cells. In kind it is cell-based, Felis catus.
The subject of another data set is HL-60. As to the kind of experiment: Cytostatic activity against human HL60 cells. In kind it is ADME, cell-based.
A short description of data set [5]: Cytotoxicity african green monkey Vero cells. In kind it is cell-based. Particulars: chlorocebus sabaeus.
Data set [6] can be described thus: Cytostatic activity against human HeLaS3 cells. As to conditions: hela s3. In kind it is ADME, cell-based.
The nature of data set [7]: Inhibition of Plasmodium vivax HGPRT using Prib-PP as substrate by spectrophotometric assay in presence of guanine. The method, boiled down:
as §1

What is called CC50 is the concentration that lowers cell viability or growth by half. A word on the Ki: it is a dissociation constant, usually derived from enzyme kinetics or from competition with a known ligand.

With `N#CCCN(CCn1cnc2c(=O)[nH]c(N)nc21)CCP(=O)(O)O`, the Activity result (with L1210; with CCRF-CEM; with HL-60; in data set [6]) was “Non-toxic” each time. The CC50 in [1], in [4] and in [5] was more than 100 µg/mL each time. Further, the Ki was 200 nM in data set [2], 70 nM in data set [3] and 300 nM in data set [7].

In the case of `O=c1[nH]cnc2c1ncn2CCN(CCO)CCP(=O)(O)O`, the Activity result (with L1210; in the data set on CCRF-CEM; with HL-60; in [6]) was “Non-toxic” in each case. Further, the CC50 in [1], in [4] and in [5] was more than 100 µg/mL throughout. Besides, the Ki in [2] came out at 2600 nM; in [3] it was 5500 nM; in [7], 21000 nM.

Take `COC(=O)CCN(CCn1cnc2c(=O)[nH]c(N)nc21)CCP(=O)(O)O`: the Activity entry (in the data set with L1210; in the data set with CCRF-CEM; in the data set with HL-60; in data set [6]) was “Non-toxic” each time. In addition, the CC50 in data set [1], in data set [4] and in data set [5] was more than 100 µg/mL throughout. The values for the Ki in data set [2], in [3] and in [7] were 100 nM, 500 nM and 4000 nM, respectively.

Turning to `O=C(O)CCCN(CCn1cnc2c(=O)[nH]cnc21)CCP(=O)(O)O`, the Activity result (in the data set with L1210; with CCRF-CEM; in the data set with HL-60; in [6]) was “Non-toxic” throughout. For the same molecule, the CC50 in [1], in data set [4] and in [5] was more than 100 µg/mL in each case. In addition, the results for the Ki in [2], in [3] and in data set [7] were not below 210000 nM, 5400 nM and 1600 nM, respectively.
